In ChEMBL document CHEMBL3259628, “Discovery of novel 2-((pyridin-3-yloxy)methyl)piperazines as α7 nicotinic acetylcholine receptor modulators for the treatment of inflammatory disorders” (J Med Chem, 2014):

Biological target: Neuronal acetylcholine receptor subunit alpha-7 (Rattus norvegicus, UniProt Q05941)
Assay: Inhibition of biotinylated alpha-bungarotoxin binding to alpha7 nAChR in rat PC12 cells by FACS analysis
Type: cell-based, PC-12
How it was run: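 Rat PC12 cells in binding buffer (PBS, 1.0% FBS, 0.02% sodium azide), 0.1% DMSO; biotinylated α-bungarotoxin 10 nM final, 1 h at room temperature; nonspecific binding defined with 1.5 μM unlabeled toxin. After washing, phycoerythrin-streptavidin 1.0 μg/mL final, 15 min in the dark; read by FACS. Screened at 10 and 1 μM, then eight-point 3-fold dilution IC50; mean of two or more experiments.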

Neuronal acetylcholine receptor subunit alpha-7, sequence (Q05941 whole entry): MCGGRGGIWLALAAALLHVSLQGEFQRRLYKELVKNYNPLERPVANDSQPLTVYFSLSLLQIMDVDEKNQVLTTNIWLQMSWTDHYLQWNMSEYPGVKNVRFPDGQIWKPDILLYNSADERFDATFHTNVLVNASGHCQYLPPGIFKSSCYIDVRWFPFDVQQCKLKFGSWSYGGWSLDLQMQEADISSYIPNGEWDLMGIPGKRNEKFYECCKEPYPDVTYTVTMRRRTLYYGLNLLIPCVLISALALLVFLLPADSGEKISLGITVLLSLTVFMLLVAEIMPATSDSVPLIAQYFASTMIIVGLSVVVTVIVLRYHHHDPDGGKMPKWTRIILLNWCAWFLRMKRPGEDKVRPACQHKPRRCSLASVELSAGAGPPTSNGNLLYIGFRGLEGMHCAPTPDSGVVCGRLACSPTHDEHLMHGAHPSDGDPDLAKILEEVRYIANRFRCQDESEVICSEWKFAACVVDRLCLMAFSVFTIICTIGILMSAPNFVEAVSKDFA

Row | SMILES | IC50 [nM]
1 | Brc1ccc2oc(N3CCNC[C@H]3COc3cccnc3)nc2c1 | 3200
2 | c1cncc(OC[C@@H]2CNCCN2c2nc3ncccc3o2)c1 | 1580
3 | COc1ccc2nc(N3CCNC[C@H]3COc3cccnc3)sc2c1 | 5100
4 | COc1ccc2nc(N3CCNCC3COc3cccnc3)sc2c1 (racemic) | 79
5 | COc1ccc2nc(N3CCNCC3COc3cccnc3)oc2c1 (racemic) | 22
6 | COc1ccc2oc(N3CCNCC3COc3cccnc3)nc2c1 (racemic) | 71
7 | Brc1ccc2oc(N3CCNCC3COc3cccnc3)nc2c1 (racemic) | 75
8 | c1cncc(OCC2CNCCN2c2nc3ncccc3o2)c1 (racemic) | 4
9 | c1cncc(OCC2CNCCN2c2nc3ccccc3s2)c1 (racemic) | 490
10 | COc1ccc2sc(N3CCNCC3COc3cccnc3)nc2c1 (racemic) | 107
11 | Cc1ccc2nc(N3CCNCC3COc3cccnc3)sc2c1 (racemic) | 85
12 | Clc1ccc2nc(N3CCNCC3COc3cccnc3)sc2c1 (racemic) | 153
13 | FC(F)(F)Oc1ccc2nc(N3CCNCC3COc3cccnc3)sc2c1 (racemic) | 270
14 | FC(F)(F)c1ccc2nc(N3CCNCC3COc3cccnc3)sc2c1 (racemic) | 338
15 | Fc1ccc2nc(N3CCNCC3COc3cccnc3)sc2c1 (racemic) | 132
16 | c1cncc(OCC2CNCCN2c2nc3ncccc3s2)c1 (racemic) | 32
17 | Clc1cnc2nc(N3CCNCC3COc3cccnc3)sc2c1 (racemic) | 4
18 | O=C(c1ccccc1)N1CCNCC1COc1cccnc1 (racemic) | 1080
19 | O=C(c1ccc(Cl)cc1)N1CCNCC1COc1cccnc1 (racemic) | 6100

Row | SMILES | IC50 [nM]
20 | O=C(Cc1ccccc1)N1CCNCC1COc1cccnc1 (racemic) | 560
21 | O=C(Cc1ccc(Cl)cc1)N1CCNCC1COc1cccnc1 (racemic) | 110
22 | O=C(COc1ccccc1)N1CCNCC1COc1cccnc1 (racemic) | 2340
23 | O=C(Nc1ccccc1)N1CCNCC1COc1cccnc1 (racemic) | 680
24 | O=C(Nc1ccc(Cl)cc1)N1CCNCC1COc1cccnc1 (racemic) | 70
25 | O=C(Oc1ccccc1)N1CCNCC1COc1cccnc1 (racemic) | 37
26 | O=C(Oc1ccc(Cl)cc1)N1CCNCC1COc1cccnc1 (racemic) | 9.5
27 | O=C(Nc1cccc(Cl)c1)N1CCNCC1COc1cccnc1 (racemic) | 210
28 | O=C(Nc1ccc(Cl)c(Cl)c1)N1CCNCC1COc1cccnc1 (racemic) | 40
29 | Cc1ccc(NC(=O)N2CCNCC2COc2cccnc2)cc1 (racemic) | 74
30 | O=C(Nc1ccc(C(F)(F)F)cc1)N1CCNCC1COc1cccnc1 (racemic) | 220
31 | CC(C)c1ccc(NC(=O)N2CCNCC2COc2cccnc2)cc1 (racemic) | 280
32 | COc1cccc(NC(=O)N2CCNCC2COc2cccnc2)c1 (racemic) | 340
33 | COc1ccccc1NC(=O)N1CCNCC1COc1cccnc1 (racemic) | 850
34 | COc1ccc(NC(=O)N2CCNCC2COc2cccnc2)c(OC)c1 (racemic) | 80
35 | O=C(Nc1ccc(OC(F)(F)F)cc1)N1CCNCC1COc1cccnc1 (racemic) | 152
36 | O=C(Nc1ccc(Br)cc1)N1CCNCC1COc1cccnc1 (racemic) | 50
37 | O=C(Nc1ccc(-c2ccccc2)cc1)N1CCNCC1COc1cccnc1 (racemic) | 13
38 | O=C(Nc1ccc2c(c1)CCO2)N1CCNCC1COc1cccnc1 (racemic) | 630
